According to ChEMBL document CHEMBL2034924, “Optimization of a Potent, Orally Active S1P1 Agonist Containing a Quinolinone Core” (ACS Med Chem Lett, 2012):
Converted amounts (≈) assume the structure as drawn. One block for each molecule: values may come before it.

Experiments:
[1] = target: T1, Sphingosine 1-phosphate receptor 3 (Homo sapiens, UniProt Q99500); experiment: Agonist activity at human S1P3 receptor expressed in CHO cells coexpressing Gq/i5 G-protein assessed as Ca2+ mobilization at 25 uM after 60 to 90 mins by FLIPR assay; assay type: functional, cell-based
[2] = Intrinsic clearance in rat liver microsomes at 1 uM after 30 mins; assay type: ADME, Microsome; settings: read-out: CLH
Rattus norvegicus [3] = experiment: Lymphopenic activity in Lewis rat assessed as reduction in peripheral blood lymphocyte counts at 1 mg/kg, po measured 24 hrs post dosing relative to control; assay type: functional; design: scale not given: the % may be the effect or the level left
How it was run: (§1)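 Female Lewis rats (N = 5/group) received a single oral dose of 1 mg/kg in 20% captisol, 1% HPMC, 1% pluronic F68, pH 2.1 with MSA. Peripheral lymphocyte count is given as percent-of-control reduction versus vehicle at 24 h. Total plasma drug concentration was measured at 24 h. Statistics used ANOVA/Dunnett versus vehicle.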

[4] = Solubility of the compound in simulated intestinal fluid at pH 6.8 after 2 to 3 days by HPLC analysis; assay type: physicochemical
[5] = target: T1, Sphingosine 1-phosphate receptor 3; experiment: Agonist activity at human S1P3 receptor expressed in CHO cells coexpressing Gq/i5 G-protein assessed as Ca2+ mobilization after 60 to 90 mins by FLIPR assay; assay type: functional, cell-based
How it was run: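 Ca2+ mobilization in CHO-K1 cells transfected with hS1P3/Gq/i5. EC50 is the molar concentration giving a half-maximal response.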

[6] = Plasma protein binding in rat; assay type: ADME, cell-free; settings: read-out: PPB (converted)
[7] = target: T1, Sphingosine 1-phosphate receptor 3; experiment: Agonist activity at human S1P3 receptor expressed in CHO cells coexpressing Gq/i5 G-protein assessed as Ca2+ mobilization after 60 to 90 mins by FLIPR assay relative to 0.2 uM S1P
[8] = target: T2, Sphingosine 1-phosphate receptor 1 (Homo sapiens, UniProt P21453); experiment: Agonist activity at human S1P1 receptor expressed in human U2OS cells co-expressing eGFP assessed as receptor internalization after 1 hr; assay type: functional, cell-based
How it was run: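 U2OS cells expressing an hS1P1-GFP fusion protein; the read-out was receptor internalization. EC50 is the molar concentration giving a half-maximal response.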

[9] = target: T2, Sphingosine 1-phosphate receptor 1; experiment: Agonist activity at human S1P1 receptor expressed in human U2OS cells co-expressing eGFP assessed as receptor internalization after 1 hr relative to 1-(4-(6-benzylbenzofuran-2-yl)-3-fluorobenzyl)azetidine-3-carboxylic acid; assay type: functional, cell-based
[10] = Apparent permeability of the compound across pig LLC-PK1 cells; assay type: ADME, cell-based, Sus scrofa
How it was run: (§2)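 Parental porcine proximal tubule LLC-PK1 cell line. Apparent permeability was measured, and the efflux ratio was derived from it.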

[11] = Plasma concentration in Lewis rat at 1 mg/kg, po measured 24 hrs post dosing; assay type: ADME, organism-based; design: dose 1 mg/kg, route oral; settings: Lewis, plasma; how it was run: as §1
[12] = Efflux ratio of permeability in pig LLC-PK1 cells; assay type: ADME, cell-based, Sus scrofa; how it was run: as §2
[13] = Oral bioavailability in Sprague-Dawley rat at 2 mg/kg; assay type: ADME, organism-based; settings: in vivo
How it was run: (§3)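 Male Sprague-Dawley rats. IV doses were given in DMSO. Oral doses were given in 20% Captisol/1% Tween 80, pH 2, with MSA. Plasma was collected up to 48 h after dosing.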

[14] = Mean residence time in nonhuman primates at 4 mg/kg, iv; assay type: ADME, organism-based; design: dose 4 mg/kg, route intravenous; settings: in vivo
How it was run: (§4)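 Pharmacokinetics in male nonhuman primates. IV vehicle was 40% hydroxypropyl β-cyclodextrin/60% water with MSA, pH 3. Oral vehicle was 1% HPMC/1% pluronic F68/20% HPBCD/78% water with MSA, pH 2.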

[15] = Clearance in nonhuman primates at 4 mg/kg, iv and 10 mg/kg, po; assay type: ADME, organism-based; settings: in vivo; how it was run: as §4
[16] = Clearance in C57BL/6 mouse at 1 mg/kg, iv and 3 mg/kg, po; assay type: ADME, organism-based; settings: in vivo
How it was run: (§5)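 Female C57BL/6 mice. IV dosing used 40% hydroxypropyl β-cyclodextrin/60% water. Oral dosing used 1% HPMC/1% pluronic F68/20% HPBCD/78% water with MSA, pH 2.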

[17] = Mean residence time in C57BL/6 mouse at 1 mg/kg, iv; assay type: ADME, organism-based; design: dose 1 mg/kg, route intravenous; settings: in vivo; how it was run: as §5
[18] = AUC (0 to infinity) in Sprague-Dawley rat at 100 mg/kg, po; assay type: ADME, organism-based; design: time infinity, dose 100 mg/kg, route oral; settings: plasma; how it was run: as §3
[19] = Oral bioavailability in Sprague-Dawley rat at 100 mg/kg; assay type: ADME, organism-based; settings: in vivo; how it was run: as §3
[20] = Volume of distribution at steady state in Sprague-Dawley rat at 1 mg/kg, iv; assay type: ADME, organism-based; design: dose 1 mg/kg, route intravenous; settings: in vivo, read-out: Vdss; how it was run: as §3
[21] = Oral bioavailability in nonhuman primates at 10 mg/kg; assay type: ADME, organism-based; settings: in vivo; how it was run: as §4
Rattus norvegicus [22] = experiment: Lymphopenic activity in Lewis rat assessed as reduction in peripheral blood lymphocyte counts at 3 mg/kg, po measured 24 hrs post dosing relative to control; assay type: functional; design: scale not given: the % may be the effect or the level left
How it was run: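 Female Lewis rats (N = 3/group) received a single oral dose in 20% captisol/1% HPMC/1% pluronic F68, pH 2, with MSA. Blood lymphocyte counts and plasma concentration were measured at 24 h, reported as mean ± SE. Comparison was versus vehicle by ANOVA/Dunnett, P < 0.05.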

[23] = Volume of distribution at steady state in C57BL/6 mouse at 1 mg/kg, iv; assay type: ADME, organism-based; design: dose 1 mg/kg, route intravenous; settings: in vivo, read-out: Vdss; how it was run: as §5
[24] = Half life in Sprague-Dawley rat at 100 mg/kg, po; assay type: ADME, organism-based; design: dose 100 mg/kg, route oral; settings: in vivo; how it was run: as §3
[25] = Oral bioavailability in C57BL/6 mouse at 3 mg/kg; assay type: ADME, organism-based; settings: in vivo; how it was run: as §5
[26] = AUC (0 to infinity) in C57BL/6 mouse at 3 mg/kg, po; assay type: ADME, organism-based; design: time infinity, dose 3 mg/kg, route oral; settings: plasma; how it was run: as §5
[27] = Mean residence time in Sprague-Dawley rat at 1 mg/kg, iv; assay type: ADME, organism-based; design: dose 1 mg/kg, route intravenous; settings: in vivo; how it was run: as §3
[28] = AUC (0 to infinity) in Sprague-Dawley rat at 2 mg/kg, po; assay type: ADME, organism-based; design: time infinity, dose 2 mg/kg, route oral; settings: plasma; how it was run: as §3
[29] = AUC (0 to infinity) in nonhuman primates at 10 mg/kg, po; assay type: ADME, organism-based; design: dose 10 mg/kg, route oral, time infinity; settings: plasma; how it was run: as §4
[30] = Volume of distribution at steady state in nonhuman primates at 4 mg/kg, iv; assay type: ADME, organism-based; design: dose 4 mg/kg, route intravenous; settings: in vivo, read-out: Vdss; how it was run: as §4
[31] = Half life in Sprague-Dawley rat at 1 to 2 mg/kg, iv and po; assay type: ADME, organism-based; design: dose 1-2 mg/kg, route oral; settings: in vivo; how it was run: as §3
[32] = Clearance in Sprague-Dawley rat at 1 mg/kg, iv and 2 mg/kg, po; assay type: ADME, organism-based; settings: in vivo; how it was run: as §3

T1 sequence (Q99500 whole entry): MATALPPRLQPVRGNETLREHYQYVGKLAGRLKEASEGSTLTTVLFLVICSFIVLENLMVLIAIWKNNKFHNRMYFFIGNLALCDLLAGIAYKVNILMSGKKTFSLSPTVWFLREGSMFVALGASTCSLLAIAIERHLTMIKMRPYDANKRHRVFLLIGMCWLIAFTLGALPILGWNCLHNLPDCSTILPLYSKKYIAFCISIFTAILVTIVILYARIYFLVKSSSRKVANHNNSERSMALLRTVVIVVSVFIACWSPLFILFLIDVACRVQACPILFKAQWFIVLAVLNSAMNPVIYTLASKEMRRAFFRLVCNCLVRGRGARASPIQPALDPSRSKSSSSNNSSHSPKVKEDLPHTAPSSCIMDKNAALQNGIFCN
T2 sequence (P21453 whole entry, the tested form may be a part): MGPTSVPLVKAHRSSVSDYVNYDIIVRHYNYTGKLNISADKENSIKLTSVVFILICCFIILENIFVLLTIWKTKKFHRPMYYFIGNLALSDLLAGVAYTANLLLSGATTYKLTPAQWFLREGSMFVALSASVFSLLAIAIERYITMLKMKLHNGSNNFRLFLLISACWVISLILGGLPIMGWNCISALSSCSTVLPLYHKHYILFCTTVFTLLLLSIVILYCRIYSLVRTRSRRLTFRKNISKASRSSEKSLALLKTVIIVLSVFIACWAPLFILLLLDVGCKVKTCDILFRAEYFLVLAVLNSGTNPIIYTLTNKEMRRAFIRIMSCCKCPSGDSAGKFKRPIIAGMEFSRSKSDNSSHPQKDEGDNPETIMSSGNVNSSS

Compound: Cn1cc(C(=O)Nc2ccc(-c3ccccc3)c(C(F)(F)F)c2)c(=O)c2cnccc21
Activity [1]: < 10%
microsomal CLint at 1 µM [2]: < 14 µL/min/mg
Activity (Rattus norvegicus [3]): -64%
solubility [4]: 5 µg/mL (≈ 11.8 µM)
EC50 [5]: > 25 µM
fraction unbound [6]: 0.083

Efficacy [7]: 28%
EC50 [8]: 0.18 µM
Efficacy [9]: 138%
EC50 [5]: 1.6 µM
Compound: Cn1cc(C(=O)Nc2ccc(-c3ccccc3)c(C(F)(F)F)c2)c(=O)c2ccc(CC(=O)O)cc21

Efficacy [7]: 11%
EC50 [8]: 2 µM
Efficacy [9]: 103%
EC50 [5]: 1.1 µM
Compound: Cn1cc(C(=O)Nc2ccc(-c3ccccc3)c(C(F)(F)F)c2)c(=O)c2cccc(C(=O)O)c21

Activity [1]: < 10%
microsomal CLint at 1 µM [2]: < 14 µL/min/mg
Papp [10]: 2.8 ×10⁻⁶ cm/s
concentration at 24 h [11]: 65 ng/mL
EC50 [8]: 0.018 µM
solubility [4]: 27 µg/mL (≈ 59.7 µM)
Efficacy [9]: 125%
efflux ratio [12]: 1
EC50 [5]: > 25 µM
fraction unbound [6]: 0.076
Compound: Cn1cc(C(=O)Nc2ccc(-c3ccccc3)c(C(F)(F)F)c2)c(=O)c2ccc(CO)cc21
Activity (Rattus norvegicus [3]): -44%

Activity [1]: < 10%
EC50 [8]: 0.7 µM
Efficacy [9]: 46%
EC50 [5]: > 25 µM
Compound: Cn1cc(C(=O)Nc2ccc(-c3ccccc3)c(C(F)(F)F)c2)c(=O)c2cc(CO)ccc21

Efficacy [7]: 49%
EC50 [8]: 0.038 µM
Efficacy [9]: 88%
EC50 [5]: 1.3 µM
Compound: Cn1cc(C(=O)Nc2ccc(-c3ccccc3)c(C(F)(F)F)c2)c(=O)c2cnc(CCC(=O)O)cc21

Activity [1]: < 10%
EC50 [8]: 0.39 µM
Efficacy [9]: 106%
EC50 [5]: > 25 µM
Compound: Cn1cc(C(=O)Nc2ccc(-c3ccccc3)c(C(F)(F)F)c2)c(=O)c2cccc(CCO)c21

Efficacy [9]: 105%
Compound: Cn1cc(C(=O)Nc2ccc(-c3ccccc3)c(C(F)(F)F)c2)c(=O)c2ccccc21

bioavailability [13]: 132%
MRT [14]: 40 h
Activity [1]: < 10%
clearance [15]: 1.83 mL/min/kg
microsomal CLint at 1 µM [2]: < 14 µL/min/mg
clearance [16]: 5.17 mL/min/kg
Papp [10]: 2.5 ×10⁻⁶ cm/s
concentration at 24 h [11]: 84 ng/mL
MRT [17]: 20 h
AUC(0-inf) [18]: 1630 µM·h
bioavailability [19]: > 93%
EC50 [8]: 0.018 µM
solubility [4]: > 200 µg/mL
Vd [20]: 5.8 L/kg
bioavailability [21]: 67%
Vd [23]: 6 L/kg
half-life [24]: 57 h
bioavailability [25]: 75%
AUC(0-inf) [26]: 16 µM·h
MRT [27]: 19 h
AUC(0-inf) [28]: 19 µM·h
AUC(0-inf) [29]: 141 µM·h
Vd [30]: 4.3 L/kg
Efficacy [9]: 106%
half-life [31]: 13 h
efflux ratio [12]: 1
clearance [32]: 5.17 mL/min/kg
EC50 [5]: > 25 µM
fraction unbound [6]: 0.083
Compound: Cn1cc(C(=O)Nc2ccc(-c3ccccc3)c(C(F)(F)F)c2)c(=O)c2cnc(CO)cc21
Activity (Rattus norvegicus [3]): -60%
Activity (Rattus norvegicus [22]): 88%
